The list is not random: actives were taken first. Their share in the collection is about 5.1%.
STAT3 activator – IL-6 driven STAT3 reporter potentiators, primary screen, U3A cells, luciferase, luminescence, MLSCN library | IL-6 STAT3-luciferase reporter; 100% = signal with IL-6 EC80 alone | AID 871, 2007 | activation (% of control), % at 5.6 µM | 0.91% of 190,000 active;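 active = activation above the screen-wide mean of compound activation plus 3 SD, cut at about 130% in these data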
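Material: STAT3-luciferase reporter U3A cells. Controls: IL-6-treated wells, 100% activation. Read-out: % activation versus median of IL-6-stimulated wells. Probe or stimulus: IL-6 stimulus at 33 ng/mL final. Timing: compound 1 h, then IL-6 6 h at 37 °C. Signal: reporter luminescence signal.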
APP 5'UTR act – activators of APP 5'UTR luciferase reporter, primary screen, SH-SY5Y cells; SH-SY5Y APP 5'UTR luciferase reporter, luminescence; zero percent = DMSO vehicle wells; 1% of 190,000 active; activation, % at 2 µM; AID 1276, 2008;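 active = activation above a set limit, based on mean plus 3 SD of controls, cut at about 140% in these data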
STAT3 inh – IL-6 driven STAT3 reporter inhibitors, primary screen, U3A cells, luciferase, luminescence, MLSCN library; IL-6 STAT3-luciferase reporter; host cell line lacks STAT1; inhibition, % at 5.5 µM; 0.89% of 190,000 active;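 active = inhibition above the mean inhibition across all screened compounds plus 3 SD, cut at about 44% in these data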
NF-kB neuron act – activators of NF-kB expression in neurons, primary screen, cell-based, HTS; human neuronal cells, NF-kB reporter expression; stronger effect = higher value; fold change at 12.5 µM; 1.6% of 190,000 active; AID 1239, 2008; in the data active = fold change above about 3.3
STAT1 activator – STAT1 signaling activators, primary screen, cell-based, HTS, luciferase reporter; NIH 3T3 STAT1-luciferase reporter, IFN-gamma, luminescence; 100% = IFN-gamma alone, no compound; activation (% of control), % at 5.5 µM; 2.6% of 200,000 active; AID 932, 2007;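 active = activation above the screen-wide mean activation plus 3 SD, cut at about 130% in these data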
STAT1 blocker – STAT1 signaling inhibitors, primary screen, cell-based, HTS, luciferase reporter; NIH 3T3 STAT1-luciferase reporter, IFN-gamma, luminescence; inhibition, % at 5.5 µM; 0.35% of 200,000 active; AID 920, 2007;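 active = inhibition above a set limit, the mean inhibition across all tested compounds plus 3 SD, cut at about 34% in these data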
Of the large screens only hits and unclear results are named; the others gave an inactive call.

CCOc1ccc(N=c2scc(-c3ccccc3)n2CCO)cc1	none
Cc1cccc(-n2ncc3c(NC(C)C)ncnc32)c1	APP 5'UTR act 158.2, NF-kB neuron act 4.97, STAT1 activator 150.1
Cc1ccc(-n2c(SCn3nnc4ccccc4c3=O)nnc2-c2cccnc2)c(C)c1	none
Cn1nccc1C(=O)Nc1ccc2c(c1)OCCO2	none
c1ccc(Cc2nn3c(C4COc5ccccc5O4)nnc3s2)cc1 (stereo unspecified)	STAT3 activator 135.0
CN(CC(=O)c1c(N)n(C)c(=O)n(C)c1=O)c1ccccc1	none
Clc1ccc(-c2cc(CSc3ccccc3)on2)cc1	NF-kB neuron act 6.2, STAT1 activator 136 (no result: APP 5'UTR act)
Cc1ccc(C2=N/C(=C/N3CCOCC3)C(=O)O2)cc1	STAT1 activator 128.6
Cc1nc2c(Cl)cccc2[nH]1	STAT3 activator 133 (no result: APP 5'UTR act)
O=C(Nc1cccc(Cl)c1)Nc1ccccc1-n1ccnc1	none
CSc1nc(Cl)cc(Nc2ccc(O)cc2)n1	none
Cc1cc(-c2nn(-c3ccccc3F)cc2CN2CCN(c3ccncc3)CC2)c(C)s1	none
O=C(/C=C/c1ccccc1[N+](=O)[O-])Nc1ccccc1	APP 5'UTR act 172, NF-kB neuron act 8.3
Cc1csc2ncc(C(=O)Nc3ccccc3Cl)c(=O)n12	STAT1 activator 131.3 (no result: STAT3 activator, STAT3 inh)
COc1ccc(-c2nc(NC3=NCCCCC3)sc2C)cc1	none
Nc1cccc(CCc2nc3cc4ccccc4cc3[nH]2)c1	NF-kB neuron act 4.2, STAT1 activator 131
COc1ccc(-c2noc(CCc3ccccc3)n2)cc1	STAT1 activator 133.6
COc1ccc(C(C)(C)C)cc1NC(=O)CNc1cccc2ccccc12	STAT3 activator 136
CC1CCC/C(=C(\C#N)c2nc(-c3cc4ccccc4oc3=O)cs2)C1 (stereo unspecified)	APP 5'UTR act 148
CCOC(=O)CN1C(=O)C2Cc3ccccc3CN2C1=S (stereo unspecified)	none
CC1CCN(C2(O)C(=O)Nc3ccc(Br)cc32)CC1 (stereo unspecified)	none
COc1ccccc1-c1n[nH]c(=S)n1Cc1ccco1	none
COc1ccc2c(c1)[nH]c(=O)c1sc3ccccc3c12	STAT3 activator 174.1
Cc1ccn2c(C(=O)c3ccc(Cl)cc3)cnc2c1	APP 5'UTR act 165.0, STAT1 activator 145.7
COc1ccc2sc(NC(C)=O)nc2c1	STAT1 activator 136
CC(=O)N(C)c1ccc(C(O)(C(F)(F)F)C(F)(F)F)cc1	none
O=c1c2ccccc2ncn1CCCOc1ccccc1[N+](=O)[O-]	STAT1 activator 129
O=C(CSc1ccc2nnc(-c3ccccn3)n2n1)N1CCN(c2ccccc2)CC1	none
COc1cccc(C(=O)Nc2nc(-c3ccc(S(=O)(=O)N4CCOCC4)cc3)cs2)c1	STAT3 inh 48, STAT1 blocker 47
COc1cc(C(=O)Nc2ccc(S(=O)(=O)N(C)c3ccccc3)cc2)cc(OC)c1OC	none
Cc1ccc(-n2ncc3c(=O)n(CC(=O)NC4CCCCC4)cnc32)cc1	none
CCCC(=O)Nc1nc(-c2ccc(OC)cc2)cs1	none
COC(=O)/C(=C/c1c[nH]c2ccccc12)[N+](=O)[O-]	STAT3 activator 134
COc1cccc(OCc2nc3ccccc3[nH]2)c1	NF-kB neuron act 3.36
C=CC[n+]1c(-c2ccc(OC)cc2)csc1NNC(=O)Nc1ccccc1	none
Clc1ccc(-c2csc(Nc3ccccc3)[n+]2Cc2ccco2)c(Cl)c1	STAT1 activator 140.4
CC1CCC2(CC1)NC(=O)N(Cc1cccc(C(F)(F)F)c1)C2=O (stereo unspecified)	none
CC1SCC(=O)N(CC(=O)Nc2ccc3c(c2)OCCO3)C1=O (stereo unspecified)	none
O=c1c2c(-c3cccs3)csc2ncn1-c1ccc(Br)cc1	none
O=c1[nH]c2ccc(Cl)cc2c(-c2ccccc2)c1SC(=S)N1CCCCC1	none
O=C(CCCOc1ccccc1)Nc1nccs1	none
COc1ccc(C(=O)/C=C2\NCC3c4ccccc4CCN3C2=O)cc1 (stereo unspecified)	STAT3 activator 134.9
NS(=O)(=O)c1ccc(N=NN2CCCCC2)cc1	none
CCc1ccc(NC(=O)COc2ccc(F)cc2C(=O)c2cnn(-c3ccccc3)c2)cc1	STAT1 activator 130
Cc1cc(C)c(OCCCCN2CCC(C)CC2)c(Br)c1	none
Cc1cccc(NC(=O)c2cnc3sccn3c2=O)n1	none (no result: NF-kB neuron act)
Cc1ccc(Nc2nc(N)nc(CSC(=S)N3CCOCC3)n2)cc1	none
Cc1cccnc1NC(=O)Cn1nc(-c2ccccc2)oc1=S	APP 5'UTR act 170, NF-kB neuron act 4.2
CCc1nnc(N2C(=O)c3cccc4cccc(c34)C2=O)s1	STAT3 activator 135.0
O=C(CCCn1cc([N+](=O)[O-])cn1)NC1CCCCCC1	none
Cc1ccc(S(=O)(=O)N(C)Cc2ccc(C(=O)N/N=C/c3ccc(OC(F)F)cc3)cc2)cc1	none
Cc1cccc(C(=O)N/N=C/c2ccc3c(c2)OCO3)n1	none
Clc1ccc(Cn2ncc3c(NCc4ccco4)ncnc32)c(Cl)c1	none
O=C(Nc1ccon1)c1ccc(N2CCCCC2)c([N+](=O)[O-])c1	STAT1 activator 150
O=C1CC(c2ccco2)CC(O)=C1C=Nc1cc(Cl)ccc1Cl (stereo unspecified)	none
CCC(=O)c1ccc(/C=C/c2nc3ccccc3n2C)o1	NF-kB neuron act 4.82
O=C(/C=C/c1c(F)cccc1Cl)Nc1ccncc1	none
COc1cc(NC(=O)c2cc3ccccc3o2)c(OC)cc1Cl	STAT3 activator 154
CCOC(=O)/C(=N\Nc1cc(Cl)ccc1Cl)N1CCN(CC)CC1	none
CCC(CO)NC1=CC(=O)CCC1 (stereo unspecified)	none
O=C(CSc1nnc2ccccn12)Nc1ccc2c(c1)OCCO2	STAT1 activator 139.1
Cc1ccc2nc(SCC(=O)N3CCOCC3)[nH]c2c1	STAT1 activator 131.7
Cc1c(C#N)c(NC(=O)CCl)n(Cc2ccc(F)cc2)c1C	STAT1 blocker 34
O=C(c1ccco1)N1CCN(c2nnc(-c3ccccc3)c3ccccc23)CC1	none
CCNC(=S)NNC(=O)c1cc(-c2ccc(OCC)cc2)nc2ccccc12	STAT3 inh 99, NF-kB neuron act 5.5, STAT1 blocker 86
Cc1nc(CN2CCN(C(=O)c3ccc(C(C)(C)C)cc3)CC2)cs1	none
COc1cc(NC(=O)COc2ccccc2)c(OC)cc1NC(C)=O	none
Cn1ncc2cc(NC(=S)NC(=O)c3ccccc3)ccc21	none
CCOC(=O)c1cnc2c(-c3ccccc3)c(C)nn2c1N	none
Fc1ccccc1CSc1nnc(-c2ccccc2)o1	APP 5'UTR act 138.9, NF-kB neuron act 4.99, STAT1 activator 145.3
